Active and inactive are the calls of the source. No cut-off for these calls is given here.
How the values were obtained:
[1] = test system: primary macrophages (Homo sapiens); experiment: Antiinflammatory activity in human primary monocyte-derived macrophages assessed as inhibition of LPS-induced IL-6 mRNA expression at 10 uM treated 30 mins before LPS stimulation measured after 18 hrs by Northern blotting
[2] = molecular target: Rho-associated protein kinase 2 (Homo sapiens, UniProt O75116); experiment: Inhibition of human ROCK2
Rho-associated protein kinase 2, sequence (O75116 whole entry): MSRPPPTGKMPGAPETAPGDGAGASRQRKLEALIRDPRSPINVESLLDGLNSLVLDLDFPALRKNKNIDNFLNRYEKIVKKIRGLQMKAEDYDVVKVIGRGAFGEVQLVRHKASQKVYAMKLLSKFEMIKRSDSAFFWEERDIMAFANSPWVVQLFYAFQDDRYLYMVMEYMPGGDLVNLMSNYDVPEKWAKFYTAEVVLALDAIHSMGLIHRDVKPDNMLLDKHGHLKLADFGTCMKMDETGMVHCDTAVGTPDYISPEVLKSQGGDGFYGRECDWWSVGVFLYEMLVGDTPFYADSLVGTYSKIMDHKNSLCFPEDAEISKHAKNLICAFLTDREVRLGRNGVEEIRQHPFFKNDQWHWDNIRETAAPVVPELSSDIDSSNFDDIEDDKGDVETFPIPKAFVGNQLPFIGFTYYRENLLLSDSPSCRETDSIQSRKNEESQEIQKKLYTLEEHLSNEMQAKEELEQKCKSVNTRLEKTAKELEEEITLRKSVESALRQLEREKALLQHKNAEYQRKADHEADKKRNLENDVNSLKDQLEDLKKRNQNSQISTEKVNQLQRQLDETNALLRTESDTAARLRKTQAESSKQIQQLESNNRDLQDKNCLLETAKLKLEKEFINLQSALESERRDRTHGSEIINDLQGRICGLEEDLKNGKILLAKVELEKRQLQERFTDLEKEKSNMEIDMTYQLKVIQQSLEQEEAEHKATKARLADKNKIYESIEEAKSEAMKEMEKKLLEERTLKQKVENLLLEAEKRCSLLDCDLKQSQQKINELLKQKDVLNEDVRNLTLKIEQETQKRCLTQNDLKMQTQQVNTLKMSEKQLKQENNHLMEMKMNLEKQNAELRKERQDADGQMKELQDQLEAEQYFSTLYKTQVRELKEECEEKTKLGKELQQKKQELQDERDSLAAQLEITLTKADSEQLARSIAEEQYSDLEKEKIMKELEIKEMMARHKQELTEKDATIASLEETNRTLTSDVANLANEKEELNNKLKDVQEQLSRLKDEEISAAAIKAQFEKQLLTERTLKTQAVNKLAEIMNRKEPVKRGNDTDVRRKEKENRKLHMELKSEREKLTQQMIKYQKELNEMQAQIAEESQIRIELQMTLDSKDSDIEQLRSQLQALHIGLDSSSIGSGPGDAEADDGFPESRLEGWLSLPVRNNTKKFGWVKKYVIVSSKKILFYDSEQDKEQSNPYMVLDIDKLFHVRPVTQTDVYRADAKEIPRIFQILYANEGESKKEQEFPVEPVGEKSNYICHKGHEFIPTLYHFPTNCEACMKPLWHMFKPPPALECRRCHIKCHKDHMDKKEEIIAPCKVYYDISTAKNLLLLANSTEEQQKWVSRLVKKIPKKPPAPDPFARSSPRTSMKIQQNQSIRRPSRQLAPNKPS

[3] = molecular target: Rho-associated protein kinase 1 (Homo sapiens, UniProt Q13464); experiment: Inhibition of human recombinant N-terminal his-tagged ROCK1 (3-543) expressed in baculovirus infected Sf9 cells using Biotin-Ahx-AKRRLSSLRA-CONH2 substrate and [gamma-33P]ATP after 90 mins by scintillation proximity assay
[4] = molecular target: RAC-alpha serine/threonine-protein kinase (Homo sapiens, UniProt P31749); experiment: Inhibition of AKT1
RAC-alpha serine/threonine-protein kinase, sequence (P31749 whole entry): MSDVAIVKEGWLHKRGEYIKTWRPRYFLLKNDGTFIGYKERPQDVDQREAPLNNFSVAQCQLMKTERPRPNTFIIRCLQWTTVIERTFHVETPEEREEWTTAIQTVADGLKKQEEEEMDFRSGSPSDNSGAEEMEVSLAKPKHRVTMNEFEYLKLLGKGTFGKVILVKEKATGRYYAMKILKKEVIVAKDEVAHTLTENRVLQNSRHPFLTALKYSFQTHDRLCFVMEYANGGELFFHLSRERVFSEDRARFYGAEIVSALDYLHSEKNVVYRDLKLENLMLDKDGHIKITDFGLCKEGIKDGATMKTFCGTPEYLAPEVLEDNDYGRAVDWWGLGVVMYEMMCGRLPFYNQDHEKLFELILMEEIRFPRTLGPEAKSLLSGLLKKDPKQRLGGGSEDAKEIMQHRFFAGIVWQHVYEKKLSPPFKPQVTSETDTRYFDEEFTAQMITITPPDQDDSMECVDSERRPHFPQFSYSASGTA

[5] = molecular target: Mitogen-activated protein kinase 10 (Homo sapiens, UniProt P53779); experiment: Inhibition of JNK3
Mitogen-activated protein kinase 10, sequence (P53779 whole entry): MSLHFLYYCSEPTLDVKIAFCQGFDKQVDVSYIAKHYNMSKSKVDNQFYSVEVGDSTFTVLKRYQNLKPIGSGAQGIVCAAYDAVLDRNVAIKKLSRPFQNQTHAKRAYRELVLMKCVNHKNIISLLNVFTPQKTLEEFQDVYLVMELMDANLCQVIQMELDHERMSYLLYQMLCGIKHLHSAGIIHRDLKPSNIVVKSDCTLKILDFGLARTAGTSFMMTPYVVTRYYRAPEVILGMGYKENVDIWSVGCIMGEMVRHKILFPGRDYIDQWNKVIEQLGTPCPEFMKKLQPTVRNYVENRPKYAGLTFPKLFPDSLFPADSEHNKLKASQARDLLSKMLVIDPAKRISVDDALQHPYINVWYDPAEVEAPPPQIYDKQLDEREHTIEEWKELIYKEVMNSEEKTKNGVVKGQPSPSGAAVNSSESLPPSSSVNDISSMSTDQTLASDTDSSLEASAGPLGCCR

[6] = molecular target: T1, Inhibitor of nuclear factor kappa-B kinase subunit beta (Homo sapiens, UniProt O14920); experiment: Inhibition of IKK2
T1 sequence (O14920 whole entry): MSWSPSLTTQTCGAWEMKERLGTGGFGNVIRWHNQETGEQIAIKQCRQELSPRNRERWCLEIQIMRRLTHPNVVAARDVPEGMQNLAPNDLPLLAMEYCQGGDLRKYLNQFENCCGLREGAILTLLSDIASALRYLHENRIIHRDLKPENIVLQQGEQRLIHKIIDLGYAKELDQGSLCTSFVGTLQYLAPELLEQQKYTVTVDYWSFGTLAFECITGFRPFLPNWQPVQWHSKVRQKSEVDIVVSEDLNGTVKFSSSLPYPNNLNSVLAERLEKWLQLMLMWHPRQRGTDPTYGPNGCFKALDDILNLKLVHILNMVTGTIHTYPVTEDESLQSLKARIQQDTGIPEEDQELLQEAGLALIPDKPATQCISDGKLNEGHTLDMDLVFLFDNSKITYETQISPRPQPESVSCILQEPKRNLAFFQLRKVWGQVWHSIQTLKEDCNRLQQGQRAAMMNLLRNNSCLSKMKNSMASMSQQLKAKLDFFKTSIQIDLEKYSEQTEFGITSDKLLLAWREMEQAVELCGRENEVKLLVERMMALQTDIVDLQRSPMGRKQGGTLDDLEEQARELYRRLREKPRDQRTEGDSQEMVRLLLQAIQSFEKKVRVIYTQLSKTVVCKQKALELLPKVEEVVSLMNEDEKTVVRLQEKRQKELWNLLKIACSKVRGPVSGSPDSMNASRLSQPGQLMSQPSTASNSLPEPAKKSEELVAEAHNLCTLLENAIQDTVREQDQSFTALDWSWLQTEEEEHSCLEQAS

[7] = molecular target: RAC-gamma serine/threonine-protein kinase (Homo sapiens, UniProt Q9Y243); experiment: Inhibition of AKT3
RAC-gamma serine/threonine-protein kinase, sequence (Q9Y243 whole entry): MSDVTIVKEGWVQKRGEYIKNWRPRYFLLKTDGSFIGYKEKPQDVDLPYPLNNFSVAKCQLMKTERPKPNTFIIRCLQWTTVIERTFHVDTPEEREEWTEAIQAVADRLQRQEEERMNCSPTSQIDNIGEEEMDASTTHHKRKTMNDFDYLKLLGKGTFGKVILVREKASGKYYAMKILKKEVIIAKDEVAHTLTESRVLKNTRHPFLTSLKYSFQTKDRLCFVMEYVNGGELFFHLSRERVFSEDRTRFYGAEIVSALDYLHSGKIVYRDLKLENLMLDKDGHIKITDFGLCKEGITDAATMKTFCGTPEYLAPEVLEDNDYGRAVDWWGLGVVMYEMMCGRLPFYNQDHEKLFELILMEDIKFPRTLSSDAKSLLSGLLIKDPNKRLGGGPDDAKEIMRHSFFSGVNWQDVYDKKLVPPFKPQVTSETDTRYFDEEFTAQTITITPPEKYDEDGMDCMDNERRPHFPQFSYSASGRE

[8] = molecular target: Ribosomal protein S6 kinase alpha-1 (Homo sapiens, UniProt Q15418); experiment: Inhibition of RSK1
Ribosomal protein S6 kinase alpha-1, sequence (Q15418 whole entry): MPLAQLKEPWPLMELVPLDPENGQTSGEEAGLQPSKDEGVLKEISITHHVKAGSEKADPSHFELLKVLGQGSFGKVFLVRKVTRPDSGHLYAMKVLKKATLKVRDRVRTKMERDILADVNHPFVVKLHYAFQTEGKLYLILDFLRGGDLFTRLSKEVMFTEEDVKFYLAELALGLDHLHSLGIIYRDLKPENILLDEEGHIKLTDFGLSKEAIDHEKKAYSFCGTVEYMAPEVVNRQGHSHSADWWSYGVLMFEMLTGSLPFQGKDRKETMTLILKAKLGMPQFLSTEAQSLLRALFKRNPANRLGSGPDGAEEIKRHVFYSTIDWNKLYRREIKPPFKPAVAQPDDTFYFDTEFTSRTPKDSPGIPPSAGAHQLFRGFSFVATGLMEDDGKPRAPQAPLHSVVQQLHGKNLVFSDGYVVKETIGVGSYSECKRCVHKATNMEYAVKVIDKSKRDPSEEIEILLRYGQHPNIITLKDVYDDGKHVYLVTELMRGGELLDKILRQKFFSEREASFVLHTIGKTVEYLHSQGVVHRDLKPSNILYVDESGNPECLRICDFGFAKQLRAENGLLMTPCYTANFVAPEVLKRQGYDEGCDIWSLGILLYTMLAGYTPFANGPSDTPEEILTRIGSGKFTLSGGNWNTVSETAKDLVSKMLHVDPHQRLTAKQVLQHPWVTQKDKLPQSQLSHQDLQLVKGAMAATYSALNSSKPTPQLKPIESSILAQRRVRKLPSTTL

[9] = molecular target: Cyclin-dependent kinase 2 (Homo sapiens, UniProt P24941); experiment: Inhibition of CDK2
[10] = molecular target: Serine/threonine-protein kinase PLK1 (Homo sapiens, UniProt P53350); experiment: Inhibition of PLK
Serine/threonine-protein kinase PLK1, sequence (P53350 whole entry): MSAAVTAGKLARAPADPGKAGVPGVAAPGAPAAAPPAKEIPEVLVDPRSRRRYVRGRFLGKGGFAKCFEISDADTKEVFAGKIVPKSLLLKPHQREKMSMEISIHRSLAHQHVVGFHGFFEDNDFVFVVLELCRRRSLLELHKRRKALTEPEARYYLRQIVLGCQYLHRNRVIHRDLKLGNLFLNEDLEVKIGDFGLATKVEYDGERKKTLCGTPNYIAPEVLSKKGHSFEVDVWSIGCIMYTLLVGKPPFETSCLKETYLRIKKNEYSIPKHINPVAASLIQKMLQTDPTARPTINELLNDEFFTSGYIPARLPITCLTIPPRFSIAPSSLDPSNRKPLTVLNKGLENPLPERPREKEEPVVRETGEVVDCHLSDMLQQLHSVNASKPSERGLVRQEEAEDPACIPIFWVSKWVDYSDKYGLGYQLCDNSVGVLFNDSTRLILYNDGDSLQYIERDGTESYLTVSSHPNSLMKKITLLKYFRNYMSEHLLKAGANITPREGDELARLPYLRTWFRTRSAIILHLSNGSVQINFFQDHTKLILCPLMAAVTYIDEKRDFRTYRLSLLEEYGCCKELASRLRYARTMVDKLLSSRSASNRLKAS

[11] = test system: Rattus norvegicus; experiment: Cardiovascular activity in spontaneously hypertensive rat assessed as increase in heart rate at 0.3 to 3 mg/kg, po; format: ADME, organism-based; design: dose 0.3-3 mg/kg, route oral; settings: in vivo
Method in brief: (§1)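 Compound given by oral gavage: 0.3, 1 and 3 mg/kg to spontaneously hypertensive rats, and 1 mg/kg to DOCA salt-treated hypertensive rats. A vehicle group was run alongside. Heart rate and blood pressure were recorded from immediately after dosing as 10-s averages every 5 min. There were 4-6 animals per dose (5 per group in the legend), and the change was taken from each group's baseline.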

[12] = molecular target: Glycogen synthase kinase-3 alpha (Homo sapiens, UniProt P49840); experiment: Inhibition of GSK3alpha
Glycogen synthase kinase-3 alpha, sequence (P49840 whole entry): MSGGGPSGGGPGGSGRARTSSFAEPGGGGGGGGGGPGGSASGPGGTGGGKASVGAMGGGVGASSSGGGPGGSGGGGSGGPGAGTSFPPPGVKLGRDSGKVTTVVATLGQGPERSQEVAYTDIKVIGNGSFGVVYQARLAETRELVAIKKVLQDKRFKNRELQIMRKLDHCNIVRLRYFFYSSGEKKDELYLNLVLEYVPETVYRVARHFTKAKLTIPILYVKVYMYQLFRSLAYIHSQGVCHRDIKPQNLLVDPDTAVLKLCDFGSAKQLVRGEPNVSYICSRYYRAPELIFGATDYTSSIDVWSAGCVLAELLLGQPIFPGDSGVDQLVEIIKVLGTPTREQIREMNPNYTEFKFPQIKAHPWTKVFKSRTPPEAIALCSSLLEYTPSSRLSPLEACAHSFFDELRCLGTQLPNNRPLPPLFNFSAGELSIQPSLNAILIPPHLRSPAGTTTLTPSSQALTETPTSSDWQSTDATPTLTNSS

[13] = molecular target: Ribosomal protein S6 kinase alpha-5 (Homo sapiens, UniProt O75582); experiment: Inhibition of MSK1
[14] = test system: Rattus norvegicus; experiment: Cardiovascular activity in DOCA salt treated rat assessed as increase in heart rate at 1 mg/kg, po; format: ADME, organism-based; design: dose 1 mg/kg, route oral; settings: in vivo
Method in brief: as §1

[15] = test system: Rattus norvegicus; experiment: Antihypertensive activity in rat assessed as reduction of DOCA salt-induced blood pressure at 1 mg/kg, po after 2 hrs; format: functional
[16] = test system: Rattus norvegicus; experiment: Antihypertensive activity in spontaneously hypertensive rat assessed as reduction of blood pressure at 1 mg/kg, po after 2 hrs; format: functional
[17] = test system: Rattus norvegicus; experiment: Antihypertensive activity in normotensive Sprague-Dawley rat assessed as reduction of blood pressure at 1 mg/kg, po after 2 hrs; format: functional
[18] = molecular target: RAC-beta serine/threonine-protein kinase (Homo sapiens, UniProt P31751); experiment: Inhibition of AKT2
[19] = test system: Aorta; experiment: Vasodilatory activity in Sprague-Dawley rat aorta assessed as reversal of KCl/phenylephrine-induced muscle contraction; format: functional, tissue-based

## CCn1c(-c2nonc2N)nc2cncc(-c3ccc(CN)cc3)c21
[1]
  inhibition: Active
[2]
  IC50: < 10 nM
[3]
  IC50: < 10 nM

## CCn1c(-c2nonc2N)nc2cnc(Oc3cccc(NC(=O)c4ccc(OCCN5CCOCC5)cc4)c3)cc21 [GSK-269962A]
[4]
  IC50: 955 nM
[5]
  IC50: > 10000 nM
[6]
  IC50: > 10000 nM
[7]
  IC50: 1510 nM
[8]
  IC50: 132 nM
[9]
  IC50: 3500 nM
[10]
  IC50: > 10000 nM
[11]
  Activity: Dose-dependent effect
[12]
  IC50: 1260 nM
[13]
  IC50: 49 nM

## CCn1c(-c2nonc2N)nc2cnccc21
[1]
  inhibition: Active
[2]
  IC50: < 10 nM
[3]
  IC50: < 10 nM

## CCn1c(-c2nonc2N)nc2cncc(C(=O)N3CC[C@H](N)C3)c21
[14]
  Activity: Toxic
[4]
  IC50: 324 nM
[5]
  IC50: > 10000 nM
[6]
  IC50: > 10000 nM
[15]
  Activity: 40 mmHg
[7]
  IC50: 1290 nM
[8]
  IC50: 35 nM
[16]
  Activity: 40 mmHg
[9]
  IC50: 7000 nM
[17]
  Activity: 12 mmHg
[10]
  IC50: > 10000 nM
[11]
  Activity: Dose-dependent effect
[12]
  IC50: 9100 nM
[18]
  IC50: 1950 nM

## C[C@@H](N)[C@H]1CC[C@H](C(=O)Nc2ccncc2)CC1 [Y-27632]
[11]
  Activity: Dose-dependent effect
[19]
  IC50: 1400 nM
